This passage reports MIC results from ChEMBL document CHEMBL1132751, “Structure-activity relationships of trans-3,5-disubstituted pyrrolidinylthio-1beta-methylcarbapenems. Part 1: J-111,347 and related compounds” (2000).

What all share (format): functional
One assay has as its system Escherichia coli. In words: In vitro antibacterial activity was determined against Escherichia coli NIHJ JC2.
The subject of assay [1] is Pseudomonas aeruginosa. Briefly: In vitro antibacterial activity was determined against Pseudomonas aeruginosa AK109.
The subject of assay [2] is Pseudomonas aeruginosa. In words: In vitro antibacterial activity was determined against ceftazidime- resistant Pseudomonas aeruginosa AKR17. In short, it runs like this:
(§1)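 Minimum inhibitory concentration determined by agar dilution. The S. aureus pMS520/Smith and S. epidermidis MB5181 strains are methicillin-resistant isolates.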

In assay [3] the test system is Staphylococcus aureus. Briefly: In vitro antibacterial activity was determined against Staphylococcus aureus 209P NIHJ JCI.
Assay [4] relates to Staphylococcus aureus. In words: In vitro antibacterial activity was determined against methicillin-resistant Staphylococcus aureus pMS520/Smith. In short, it runs like this:
as §1

For assay [5], the system named is Staphylococcus epidermidis. In words: In vitro antibacterial activity was determined against methicillin-resistant Staphylococcus epidermidis MB5181. In a few lines:
as §1

For assay [6], the system named is Staphylococcus aureus. In words: TIn vitro antibacterial activity against methicillin-resistant Staphylococcus aureus pMS520/Smith. In short, it runs like this: as §1

SMILES strings stand for the structures. Values after ≈ are worked out from the molar mass of the structure shown.

With `C[C@@H](O)[C@H]1C(=O)N2C(C(=O)O)=C(S[C@@H]3CN[C@H](CNc4ccccc4)C3)[C@H](C)[C@H]12`, the minimum inhibitory concentration (MIC) in the assay on Escherichia coli was 0.05 µg/mL (≈ 0.12 µM); against Pseudomonas aeruginosa [1] it was 12.5 µg/mL (≈ 29.9 µM); against Pseudomonas aeruginosa [2], 25 µg/mL (≈ 59.9 µM); against Staphylococcus aureus [3], < 0.006 µg/mL; in the assay on Staphylococcus aureus [4], 12.5 µg/mL (≈ 29.9 µM); in assay [5] it was 6.25 µg/mL (≈ 15 µM).
On to `C[C@@H](O)[C@H]1C(=O)N2C(C(=O)O)=C(S[C@@H]3CN[C@H](COc4ccc(CN)cc4)C3)[C@H](C)[C@H]12`, for which the minimal inhibitory concentration (MIC) against Escherichia coli was 0.025 µg/mL (≈ 0.0559 µM); with Pseudomonas aeruginosa [1] it was 1.56 µg/mL (≈ 3.49 µM); with Pseudomonas aeruginosa [2], 12.5 µg/mL (≈ 27.9 µM); in the assay on Staphylococcus aureus [3] it was < 0.006 µg/mL; in the assay on Staphylococcus aureus [4], 3.13 µg/mL (≈ 6.99 µM); in assay [5], 6.25 µg/mL (≈ 14 µM).
As to `C[C@@H](O)[C@H]1C(=O)N2C(C(=O)O)=C(S[C@@H]3CN[C@H](CCc4ccccc4)C3)[C@H](C)[C@H]12`, the minimal inhibitory concentration (MIC) in the assay on Escherichia coli was 0.05 µg/mL (≈ 0.12 µM); against Pseudomonas aeruginosa [1], 25 µg/mL (≈ 60 µM); in the assay on Pseudomonas aeruginosa [2], > 50 µg/mL; against Staphylococcus aureus [3], < 0.006 µg/mL; in the assay on Staphylococcus aureus [4], 6.25 µg/mL (≈ 15 µM); in assay [5], 3.13 µg/mL (≈ 7.51 µM).
As for `C[C@@H](O)[C@H]1C(=O)N2C(C(=O)O)=C(S[C@@H]3CN[C@@H](CSc4ccc(CN)cc4)C3)[C@H](C)[C@H]12`, the minimal inhibitory concentration (MIC) against Escherichia coli is 0.05 µg/mL (≈ 0.108 µM); against Pseudomonas aeruginosa [1], 1.56 µg/mL (≈ 3.36 µM); against Pseudomonas aeruginosa [2] it was 12.5 µg/mL (≈ 27 µM); against Staphylococcus aureus [3], < 0.006 µg/mL; against Staphylococcus aureus [4], 3.13 µg/mL (≈ 6.75 µM); in assay [5] it was 3.13 µg/mL (≈ 6.75 µM).
Consider `C[C@@H](O)[C@H]1C(=O)N2C(C(=O)O)=C(S[C@@H]3CN[C@@H](c4ccc(CN)cc4)C3)[C@H](C)[C@H]12`, for which the MIC against Escherichia coli was 0.025 µg/mL (≈ 0.0599 µM); with Pseudomonas aeruginosa [1] it was 0.39 µg/mL (≈ 0.934 µM); in the assay with Pseudomonas aeruginosa [2], 3.13 µg/mL (≈ 7.5 µM); against Staphylococcus aureus [3], < 0.006 µg/mL; against Staphylococcus aureus [4] it was 0.78 µg/mL (≈ 1.87 µM); in assay [5], 1.56 µg/mL (≈ 3.74 µM).
As to `C[C@@H](O)[C@H]1C(=O)N2C(C(=O)O)=C(S[C@@H]3CN[C@H](COc4ccccc4)C3)[C@H](C)[C@H]12`, the minimum inhibitory concentration (MIC) is 0.39 µg/mL (≈ 0.932 µM) in the assay on Escherichia coli; 25 µg/mL (≈ 59.7 µM) against Pseudomonas aeruginosa [1]; > 50 µg/mL against Pseudomonas aeruginosa [2]; 0.012 µg/mL (≈ 0.0287 µM) against Staphylococcus aureus [3]; 25 µg/mL (≈ 59.7 µM) against Staphylococcus aureus [4]; 25 µg/mL (≈ 59.7 µM) in assay [5].
On to `C[C@@H](O)[C@H]1C(=O)N2C(C(=O)O)=C(S[C@@H]3CN[C@H](CSc4ccc(CN)cc4)C3)[C@H](C)[C@H]12`, for which the minimum inhibitory concentration (MIC) in the assay with Escherichia coli is 0.025 µg/mL (≈ 0.0539 µM); with Pseudomonas aeruginosa [1], 0.78 µg/mL (≈ 1.68 µM); in the assay with Pseudomonas aeruginosa [2], 3.13 µg/mL (≈ 6.75 µM); with Staphylococcus aureus [3] it was < 0.006 µg/mL; in the assay with Staphylococcus aureus [4], 1.56 µg/mL (≈ 3.36 µM); in assay [5], 3.13 µg/mL (≈ 6.75 µM).
As to `C[C@@H](O)[C@H]1C(=O)N2C(C(=O)O)=C(S[C@@H]3CN[C@@H](Cc4ccc(CN)cc4)C3)[C@H](C)[C@H]12`, the minimum inhibitory concentration (MIC) is 0.39 µg/mL (≈ 0.904 µM) with Escherichia coli; 25 µg/mL (≈ 57.9 µM) against Pseudomonas aeruginosa [1]; > 100 µg/mL against Pseudomonas aeruginosa [2]; 0.05 µg/mL (≈ 0.116 µM) against Staphylococcus aureus [3]; 12.5 µg/mL (≈ 29 µM) with Staphylococcus aureus [4]; 12.5 µg/mL (≈ 29 µM) in assay [5].
With `C[C@@H](O)[C@H]1C(=O)N2C(C(=O)O)=C(S[C@@H]3CN[C@H](Cc4ccc(CN)cc4)C3)[C@H](C)[C@H]12`, the MIC against Escherichia coli is 0.025 µg/mL (≈ 0.0579 µM); in the assay on Pseudomonas aeruginosa [1] it was 0.39 µg/mL (≈ 0.904 µM); in the assay with Pseudomonas aeruginosa [2], 6.25 µg/mL (≈ 14.5 µM); in the assay with Staphylococcus aureus [3], < 0.006 µg/mL; in the assay with Staphylococcus aureus [4], 3.13 µg/mL (≈ 7.25 µM); in assay [5], 3.13 µg/mL (≈ 7.25 µM).
Consider `C[C@@H](O)[C@H]1C(=O)N2C(C(=O)O)=C(S[C@@H]3CN[C@H](Cc4ccccc4)C3)[C@H](C)[C@H]12`, for which the minimal inhibitory concentration (MIC) was 0.1 µg/mL (≈ 0.248 µM) against Escherichia coli; 25 µg/mL (≈ 62.1 µM) with Pseudomonas aeruginosa [1]; > 50 µg/mL against Pseudomonas aeruginosa [2]; < 0.006 µg/mL against Staphylococcus aureus [3]; 6.25 µg/mL (≈ 15.5 µM) against Staphylococcus aureus [4]; 3.13 µg/mL (≈ 7.78 µM) in assay [5].
For the molecule `C[C@@H](O)[C@H]1C(=O)N2C(C(=O)O)=C(S[C@@H]3CN[C@H](CSc4ccccc4)C3)[C@H](C)[C@H]12`, the MIC against Escherichia coli was 0.1 µg/mL (≈ 0.23 µM); with Pseudomonas aeruginosa [1], 50 µg/mL (≈ 115 µM); in the assay with Pseudomonas aeruginosa [2] it was 50 µg/mL (≈ 115 µM); against Staphylococcus aureus [3], < 0.006 µg/mL; in the assay on Staphylococcus aureus [4], 6.25 µg/mL (≈ 14.4 µM); in assay [5], 3.13 µg/mL (≈ 7.2 µM).
Turning to `C[C@@H](O)[C@H]1C(=O)N2C(C(=O)O)=C(S[C@@H]3CN[C@H](CCc4ccc(CN)cc4)C3)[C@H](C)[C@H]12`, the MIC against Escherichia coli is 0.025 µg/mL (≈ 0.0561 µM); in the assay with Pseudomonas aeruginosa [1], 0.78 µg/mL (≈ 1.75 µM); against Pseudomonas aeruginosa [2], 6.25 µg/mL (≈ 14 µM); in the assay with Staphylococcus aureus [3], < 0.006 µg/mL; against Staphylococcus aureus [4], 3.13 µg/mL (≈ 7.02 µM); in assay [5], 25 µg/mL (≈ 56.1 µM).
In the case of `C[C@@H](O)[C@H]1C(=O)N2C(C(=O)O)=C(S[C@@H]3CN[C@H](c4ccc(CN)cc4)C3)[C@H](C)[C@H]12`, the MIC in the assay with Escherichia coli is 0.025 µg/mL (≈ 0.0599 µM); against Pseudomonas aeruginosa [1], 0.78 µg/mL (≈ 1.87 µM); with Pseudomonas aeruginosa [2], 6.25 µg/mL (≈ 15 µM); against Staphylococcus aureus [3], < 0.006 µg/mL; with Staphylococcus aureus [6] it was 1.56 µg/mL (≈ 3.74 µM); in assay [5], 3.13 µg/mL (≈ 7.5 µM).
Turning to `C[C@@H](O)[C@H]1C(=O)N2C(C(=O)O)=C(S[C@@H]3CN[C@H](CNc4ccc(CN)cc4)C3)[C@H](C)[C@H]12`, the minimal inhibitory concentration (MIC) against Escherichia coli was 0.025 µg/mL (≈ 0.056 µM); with Pseudomonas aeruginosa [1], 1.56 µg/mL (≈ 3.49 µM); in the assay with Pseudomonas aeruginosa [2], 12.5 µg/mL (≈ 28 µM); in the assay with Staphylococcus aureus [3], < 0.006 µg/mL; against Staphylococcus aureus [4], 3.13 µg/mL (≈ 7.01 µM); in assay [5], 6.25 µg/mL (≈ 14 µM).
Turning to `C[C@@H](O)[C@H]1C(=O)N2C(C(=O)O)=C(SCCNC=N)C[C@H]12.O`, the MIC against Escherichia coli is 0.01 µg/mL; in the assay on Pseudomonas aeruginosa [1], 1.56 µg/mL; with Pseudomonas aeruginosa [2], 3.13 µg/mL; against Staphylococcus aureus [3], < 0.006 µg/mL; against Staphylococcus aureus [4], 50 µg/mL; in assay [5], 50 µg/mL.
As for `CN[C@H](CC(C)C)C(=O)N[C@H]1C(=O)N[C@@H](CC(N)=O)C(=O)N[C@H]2C(=O)N[C@H]3C(=O)N[C@H](C(=O)N[C@H](C(=O)O)c4cc(O)cc(O)c4-c4cc3ccc4O)[C@H](O)c3ccc(c(Cl)c3)Oc3cc2cc(c3O[C@@H]2O[C@H](CO)[C@@H](O)[C@H](O)[C@H]2O[C@H]2C[C@](C)(N)[C@H](O)[C@H](C)O2)Oc2ccc(cc2Cl)[C@H]1O` [VANCOMYCIN], the MIC in the assay with Escherichia coli was > 100 µg/mL; against Pseudomonas aeruginosa [1], > 100 µg/mL; in the assay with Pseudomonas aeruginosa [2] it was > 100 µg/mL; in the assay with Staphylococcus aureus [4], 0.78 µg/mL (≈ 0.538 µM).
